Experimental findings from ChEMBL document CHEMBL2384917, “Design, synthesis and biological evaluation of novel 3,4,5-trisubstituted aminothiophenes as inhibitors of p53-MDM2 interaction. Part 1” (Bioorg Med Chem, 2013) are described below.

The term Ki denotes a dissociation constant, usually derived from enzyme kinetics or from competition with a known ligand. Higher therefore signals a looser hold on the target. The IC50 is the concentration needed to halve the response being measured.

In test [1] the target is Tumour suppressor p53/oncoprotein Mdm2 (Homo sapiens, UniProt Q00987). The experiment in a line: (§1) Inhibition of p53-MDM2 (unknown origin) interaction expressed in Escherichia coli BL-21 (DE3) after 1 hr by fluorescence polarization assay. (In fluorescence polarisation assays a small probe gives low polarisation when free and higher when bound to something large.)
A further test relates to PC-3. The experiment in a line: Cytotoxicity against human p53-null PC3 cells assessed as growth inhibition after 72 hrs by SRB assay. Format: functional, cell-based. To be noted: PC-3, 72 h. The method in brief: (§2)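 Cells seeded in 96-well plates, cultured overnight, then exposed to serial compound concentrations for 72 h. Fixed with 10% (w/v) TCA at 4 °C for 1 h, stained 30 min with 0.4% SRB in 1% acetic acid, washed with 1% acetic acid, bound dye dissolved in 10 mmol unbuffered Tris base, absorbance read at 515 nm. Inhibition calculated relative to untreated control wells; IC50 derived.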
In general terms: In SRB staining, fixed cells bind dye roughly in proportion to their protein.

Test [2] concerns A549. The experiment in a line: Cytotoxicity against human A549 cells expressing wild type p53 assessed as growth inhibition after 72 hrs by SRB assay. The class given is functional, cell-based. To be noted: A549, 72 h. The method in brief: as §2
The target of test [3] is Tumour suppressor p53/oncoprotein Mdm2 (Homo sapiens, UniProt P04637+Q00987). The description is as §1.
The subject of test [4] is A549. The experiment in a line: Selectivity ratio of IC50 for human p53-null PC3 cells to IC50 for human A549 cells expressing wild type p53. Format: functional.

Chain of Tumour suppressor p53/oncoprotein Mdm2 (Homo sapiens, UniProt Q00987) (P04637 whole entry): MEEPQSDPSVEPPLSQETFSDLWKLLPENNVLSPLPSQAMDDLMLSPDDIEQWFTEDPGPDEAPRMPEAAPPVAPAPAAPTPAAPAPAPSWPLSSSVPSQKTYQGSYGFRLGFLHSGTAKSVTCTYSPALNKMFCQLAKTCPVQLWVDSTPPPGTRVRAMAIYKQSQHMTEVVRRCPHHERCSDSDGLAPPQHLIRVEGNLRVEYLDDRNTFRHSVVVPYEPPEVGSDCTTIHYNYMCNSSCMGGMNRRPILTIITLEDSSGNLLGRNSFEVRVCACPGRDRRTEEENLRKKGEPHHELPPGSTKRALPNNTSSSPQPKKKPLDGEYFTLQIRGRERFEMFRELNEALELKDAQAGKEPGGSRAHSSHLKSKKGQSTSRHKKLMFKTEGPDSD
Chain of Tumour suppressor p53/oncoprotein Mdm2 (Homo sapiens, UniProt Q00987) (Q00987 whole entry): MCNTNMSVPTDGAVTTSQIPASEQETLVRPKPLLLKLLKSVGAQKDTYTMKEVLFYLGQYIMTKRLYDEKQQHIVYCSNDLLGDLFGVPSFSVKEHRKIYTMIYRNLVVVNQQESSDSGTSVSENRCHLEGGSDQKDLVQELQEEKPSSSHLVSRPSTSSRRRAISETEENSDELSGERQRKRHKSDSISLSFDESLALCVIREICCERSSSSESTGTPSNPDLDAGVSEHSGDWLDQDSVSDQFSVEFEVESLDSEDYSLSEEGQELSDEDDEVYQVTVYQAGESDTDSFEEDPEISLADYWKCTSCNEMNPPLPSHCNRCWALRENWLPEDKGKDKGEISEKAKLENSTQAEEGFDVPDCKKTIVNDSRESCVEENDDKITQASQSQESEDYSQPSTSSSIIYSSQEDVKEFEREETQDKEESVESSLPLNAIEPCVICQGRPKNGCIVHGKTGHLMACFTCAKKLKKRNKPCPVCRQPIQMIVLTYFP
Chain of Tumour suppressor p53/oncoprotein Mdm2 (Homo sapiens, UniProt P04637+Q00987) (P04637 whole entry): as the sequence (P04637 whole entry) above
Chain of Tumour suppressor p53/oncoprotein Mdm2 (Homo sapiens, UniProt P04637+Q00987) (Q00987 whole entry): as the sequence (Q00987 whole entry) above

`COC(=O)c1c(N)sc(-c2ccc(Cl)cc2)c1-c1ccc(Cl)cc1` showed a Ki in test [1] of 1.52 µM.
Turning to `Nc1sc(-c2ccc(Cl)cc2)c(-c2ccc(Cl)cc2)c1C(=O)Nc1ccccc1`, in test [1], the Ki is > 50 µM. Also, the concentration for half-maximal inhibition (IC50) in the test with PC-3 was > 50 µM; with A549 [2], 25 µM.
The compound `CC1CCN(C(=O)c2c(N)sc(-c3ccc(Cl)cc3)c2-c2ccc(Cl)cc2)CC1` showed a Ki in test [1] of 0.8 µM. For the same compound, the IC50 in the test with PC-3 amounted to 5.75 µM; in the test on A549 [2], 1.75 µM.
In test [1], `Nc1sc(-c2ccc(Cl)cc2)c(-c2ccc(Cl)cc2)c1C(=O)NC1CC1` displayed a Ki of 0.54 µM. That is a sub-micromolar value.
In the case of `CC(C)(C)NC(=O)c1c(N)sc(-c2ccc(Cl)cc2)c1-c1ccc(Cl)cc1`, affinity in test [1] was put at a Ki of 0.81 µM. For the same compound, the concentration for half-maximal inhibition (IC50) in the test with PC-3 came out at 15.1 µM; with A549 [2], 8.85 µM.
Take `Nc1sc(-c2ccc(Cl)cc2)c(-c2ccc(Cl)cc2)c1C(=O)NC1CCCC1`: the affinity in test [1] corresponds to a Ki of 0.54 µM. For the same compound, the IC50 in the test on PC-3 is 21.2 µM; in the test with A549 [2] it was 6.79 µM.
`Nc1sc(-c2ccc(Cl)cc2)c(-c2ccc(Cl)cc2)c1C(=O)NC1CCCCC1` came in with an inhibition constant (Ki) in test [1] of 0.23 µM.
In turn, `Nc1sc(-c2ccc(Cl)cc2)c(-c2ccc(Cl)cc2)c1C(=O)N1CCCCC1` yielded a Ki in test [1] of 1.21 µM. Further, the results for the IC50 with PC-3 and in the test with A549 [2] were 14.3 µM and 4.62 µM, respectively.
For `COc1ccc(CNC(=O)c2c(N)sc(-c3ccc(Cl)cc3)c2-c2ccc(Cl)cc2)cc1`, in test [1], the Ki came to 0.64 µM. The half-maximal inhibitory concentration (IC50) was 29.5 µM with PC-3 and 18.2 µM with A549 [2].
Consider `CC(=O)Nc1sc(-c2ccc(Cl)cc2)c(-c2ccc(Cl)cc2)c1C(=O)N1CCCCC1`, for which the inhibition constant Ki in test [1] turned out to be 3.57 µM. Further, the half-inhibitory concentration (IC50) with PC-3 amounted to 10.3 µM; in the test with A549 [2], 6.01 µM.
For `CCCCNC(=O)c1c(N)sc(-c2ccc(Cl)cc2)c1-c1ccc(Cl)cc1` the same measures were 0.55 µM, 17.8 µM and 8.17 µM.
For `CCOC(=O)Nc1sc(-c2ccc(Cl)cc2)c(-c2ccc(Cl)cc2)c1C(=O)NC1CC1`, in test [3], the Ki entry was “Not Active”. Moreover, the values for the IC50 with PC-3 and in the test with A549 [2] were 27.6 µM and 39.8 µM, respectively.
In test [1], `CC1CN(C(=O)c2c(N)sc(-c3ccc(Cl)cc3)c2-c2ccc(Cl)cc2)CCN1` (configuration not stated) came in with a Ki of 17.7 µM. The half-inhibitory concentration (IC50) in the test with PC-3 came out at 7.21 µM; with A549 [2] it was 4.93 µM.
As to `O=C(NCCN1CCOCC1)Nc1sc(-c2ccc(Cl)cc2)c(-c2ccc(Cl)cc2)c1C(=O)NC1CC1`, in test [3], the Ki result was “Not Active”.
On to `O=C(CCN1CCOCC1)Nc1sc(-c2ccc(Cl)cc2)c(-c2ccc(Cl)cc2)c1C(=O)N1CCCCC1`, for which the Ki entry in test [3] was “Not Active”. In addition, the IC50 with PC-3 and in the test with A549 [2] was > 25 µM in each case.
In the case of `CC(C)CNC(=O)c1c(N)sc(-c2ccc(Cl)cc2)c1-c1ccc(Cl)cc1`, the Ki in test [1] was found to be 4.13 µM. In addition, the IC50 in the test on PC-3 is 21 µM.
Take `CCN(CC)CCNC(=O)Nc1sc(-c2ccc(Cl)cc2)c(-c2ccc(Cl)cc2)c1C(=O)NC1CC1`: in test [3], the Ki result is “Not Active”.
`Nc1sc(-c2ccc(Cl)cc2)c(-c2ccc(Cl)cc2)c1C(=O)NCc1ccccc1` returned a Ki in test [1] of 0.15 µM. Moreover, the half-maximal inhibitory concentration (IC50) was determined as 31.8 µM in the test on PC-3 and 16.3 µM with A549 [2].
For `Nc1sc(-c2ccc(Cl)cc2)c(-c2ccc(Cl)cc2)c1C(=O)N1CCC(=O)CC1` the same measures were 2.19 µM, 1.34 µM and 2.01 µM.
In test [1], `Nc1sc(-c2ccc(Cl)cc2)c(-c2ccc(Cl)cc2)c1C(=O)NC1CCC(O)CC1` (configuration not stated) displayed a Ki of 0.99 µM. Also, the “Ratio IC50” value in the test on A549 [4] was 22. The half-maximal inhibitory concentration (IC50) with PC-3 turned out to be 5.67 µM; in the test on A549 [2], 0.25 µM.
The compound `Nc1sc(-c2ccc(Cl)cc2)c(-c2ccc(Cl)cc2)c1C(=O)N1CCCCC1=O` had a Ki in test [1] of 1.55 µM. In addition, the figures for the concentration for half-maximal inhibition (IC50) with PC-3 and with A549 [2] were 4.94 µM and 1.82 µM, respectively.
In test [1], `Nc1sc(-c2ccc(Cl)cc2)c(-c2ccc(Cl)cc2)c1C(=O)NC1CCC1` yielded an inhibition constant Ki of 1.12 µM. In addition, the figures for the 50% inhibitory concentration (IC50) in the test with PC-3 and with A549 [2] were 24.8 µM and 12.5 µM, respectively.
In the same order, the values of `Nc1sc(-c2ccc(Cl)cc2)c(-c2ccc(Cl)cc2)c1C(=O)N1CCC(=O)CC1=O` are 3.52 µM, 9.23 µM and 4.09 µM.
`Nc1sc(-c2ccc(Cl)cc2)c(-c2ccc(Cl)cc2)c1C(=O)N1CCNCC1` came in with an inhibition constant Ki in test [1] of 6.81 µM. Also, the results for the half-inhibitory concentration (IC50) in the test on PC-3 and in the test on A549 [2] were 2.71 µM and 1.02 µM, respectively.
As for `CS(=O)(=O)Nc1sc(-c2ccc(Cl)cc2)c(-c2ccc(Cl)cc2)c1C(=O)NC1CC1`, in test [1], the Ki is > 50 µM.
In the case of `Nc1sc(-c2ccc(Cl)cc2)c(-c2ccc(Cl)cc2)c1C(=O)N1CCOCC1`, the affinity in test [1] corresponds to a Ki of 0.43 µM. Moreover, in the test on A549 [4], the “Ratio IC50” value came out at 6. For the same compound, the results for the IC50 in the test on PC-3 and with A549 [2] were 11.7 µM and 1.87 µM, respectively.
In the same order, the values of `CN1CCN(C(=O)c2c(N)sc(-c3ccc(Cl)cc3)c2-c2ccc(Cl)cc2)CC1` are 1.52 µM, 22, 13.1 µM and 0.59 µM.
In the case of `Nc1sc(-c2ccc(Cl)cc2)c(-c2ccc(Cl)cc2)c1C(=O)N1CCCC1`, in test [1], the Ki is 0.74 µM.
